# Measured values reported in ChEMBL document CHEMBL4828740, “Discovery of Quinoxaline-Based P1-P3 Macrocyclic NS3/4A Protease Inhibitors with Potent Activity against Drug-Resistant Hepatitis C Virus Variants” (J Med Chem, 2021).
# Legend:
# [1] = tested on: Hepatitis C virus; assay: Antiviral activity against HCV genotype 1b harboring D168A mutant infected in human Huh7 cells incubated for 96 hrs by luciferase assay; format: functional, organism-based, Hepacivirus hominis; settings: subtype 1b, Huh-7, 96 h
# Method in brief: (§1)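 Con1 (GT-1b) luciferase reporter replicon carrying the H77 (GT-1a) NS3 protease region, with the mutation introduced by megaprimer site-directed mutagenesis. Cured Huh7 cells were grown in DMEM with 10% heat-inactivated FBS and 0.1 mM non-essential amino acids, electroporated with replicon RNA transcripts, and kept with serially diluted inhibitor. EC50 was taken directly from the inhibition curves.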
# [2] = tested on: Hepatitis C virus; assay: Antiviral activity against HCV genotype 3a infected in human Huh7.5 cells incubated for 72 hrs by luciferase assay; format: functional, organism-based, Hepacivirus hominis; settings: subtype 3a, Huh7.5, 72 h
# Method in brief: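 Huh7.5 cells stably harboring the GT-3a replicon S52/SG-Feo SHI, seeded at 8,000 cells/well. Cells lysed in 1X Passive Lysis Buffer and luciferase activity measured. EC50 taken from drug inhibition curves.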
# [3] = tested on: Hepatitis C virus; assay: Antiviral activity against HCV genotype 1b infected in human Huh7 cells incubated for 96 hrs by luciferase assay; format: functional, organism-based, Hepacivirus hominis; settings: Huh-7, 96 h
# Method in brief: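 Con1 (GT-1b) luciferase reporter replicon carrying the H77 (GT-1a) NS3 protease region, either WT or with A156T or D168A introduced by megaprimer mutagenesis. Cured Huh7 cells grown in DMEM with 10% heat-inactivated FBS and 0.1 mM non-essential amino acids. Cells electroporated with replicon RNA and kept with serially diluted inhibitor.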
# [4] = molecular target: T1, Hepatitis C virus serine protease, NS3/NS4A (Hepatitis C virus, UniProt A3EZI9+D2K2A8); assay: Inhibition of HCV GT-3a NS3/4a protease using Ac-DE-D(Edans)-EE-Abu-c-[COO]-AS-K(Dabcy1)-NH2 preincubated for 1 hr followed by substrate addition; format: protein-complex assay, Hepatitis C virus subtype 3a
# [5] = molecular target: T1, Hepatitis C virus serine protease, NS3/NS4A; assay: Inhibition of HCV GT-1a NS3/4a protease using Ac-DE-D(Edans)-EE-Abu-c-[COO]-AS-K(Dabcy1)-NH2 preincubated for 1 hr followed by substrate addition; format: protein complex, Hepatitis C virus subtype 1a
# [6] = tested on: Hepatitis C virus; assay: Antiviral activity against HCV genotype 1b harboring A156T mutant infected in human Huh7 cells incubated for 96 hrs by luciferase assay; format: functional, organism-based, Hepacivirus hominis; settings: subtype 1b, Huh-7, 96 h; method in brief: as §1
# [7] = Cmax in Sprague-Dawley rat at 10 mg/kg, po measured after 0.25 to 24 hrs by LC-MS/MS analysis; format: ADME, organism-based; design: route oral, time 0.25-24 hrs, dose 10 mg/kg; settings: in vivo
# [8] = Tmax in Sprague-Dawley rat at 10 mg/kg, po measured after 0.25 to 24 hrs by LC-MS/MS analysis; format: ADME, organism-based; settings: in vivo, time 0.25-24 hrs
# [9] = AUC(0 to 24 hrs) in Sprague-Dawley rat at 5 mg/kg, iv measured after 0.25 to 24 hrs by LC-MS/MS analysis; format: ADME, organism-based; design: route intravenous, dose 5 mg/kg, time 0.25-24 hrs; settings: in vivo
# [10] = Clearance in Sprague-Dawley rat at 5 mg/kg, iv measured after 0.25 to 24 hrs by LC-MS/MS analysis; format: ADME, organism-based; settings: in vivo, time 0.25-24 hrs
# [11] = Volume of distribution at steady state in Sprague-Dawley rat at 5 mg/kg, iv measured after 0.25 to 24 hrs by LC-MS/MS analysis; format: ADME, organism-based; settings: in vivo, time 0.25-24 hrs, read-out: Vdss
# [12] = Half life in Sprague-Dawley rat at 10 mg/kg, po measured after 0.25 to 24 hrs by LC-MS/MS analysis; format: ADME, organism-based; settings: in vivo, time 0.25-24 hrs
# [13] = Oral bioavailability in Sprague-Dawley rat at 10 mg/kg measured after 0.25 to 24 hrs by LC-MS/MS analysis; format: ADME, organism-based; settings: in vivo, time 0.25-24 hrs
# [14] = Half life in Sprague-Dawley rat at 5 mg/kg, iv measured after 0.25 to 24 hrs by LC-MS/MS analysis; format: ADME, organism-based; settings: in vivo, time 0.25-24 hrs
SMILES,EC50 [1] [nM],EC50 [2] [nM],EC50 [3] [nM],Ki [4] [nM],Ki [5] [nM],EC50 [6] [nM],Cmax [7] [nM],Tmax [8] [h],AUC(0-t) [9] [µM·h],clearance [10] [mL/min/kg],Vd [11] [L/kg],half-life [12] [h],bioavailability [13] [%],half-life [14] [h]
CC(C)(C)[C@@H]1NC(=O)O[C@@H]2CCC[C@H]2OC/C=C/C(F)(F)c2nc3ccccc3nc2O[C@@H]2C[C@@H](C(=O)N[C@]3(C(=O)NS(=O)(=O)C4(C)CC4)C[C@H]3C(F)F)N(C2)C1=O,0.2,30,0.2,–,–,–,–,–,–,–,–,–,–,–
COc1ccc2nc(C)c(O[C@@H]3C[C@H]4C(=O)N[C@]5(C(=O)NS(=O)(=O)C6(C)CC6)C[C@H]5/C=C/CCCCC[C@H](NC(=O)O[C@H](C)C(F)(F)F)C(=O)N4C3)nc2c1,2.5,260,0.5,122,1.1,18,–,–,–,–,–,–,–,–
COc1ccc2nc(C)c(O[C@@H]3C[C@H]4C(=O)N[C@]5(C(=O)NS(=O)(=O)C6(C)CC6)C[C@H]5/C=C/CCCCC[C@H](NC(=O)OC5C[C@@H]6C[C@@H]6C5)C(=O)N4C3)nc2c1 (some centres undefined),0.5,900,0.1,39,0.5,5.3,–,–,–,–,–,–,–,–
COc1ccc2nc(C)c(O[C@@H]3C[C@H]4C(=O)N[C@]5(C(=O)NS(=O)(=O)C6(C)CC6)C[C@H]5/C=C/CCCCC[C@H](NC(=O)OCC5(C(F)(F)F)CC5)C(=O)N4C3)nc2c1,1.4,330,0.1,230,0.9,5.6,–,–,–,–,–,–,–,–
COc1ccc2nc(C)c(O[C@@H]3C[C@H]4C(=O)N[C@]5(C(=O)NS(=O)(=O)C6(C)CC6)C[C@H]5/C=C/CCCCC[C@H](NC(=O)OC5(C(F)(F)F)CCCC5)C(=O)N4C3)nc2c1,20,130,0.3,104,1.3,6.2,110,3,2.7,37,3.9,4.9,11,5.3
COc1ccc2nc(O[C@@H]3C[C@H]4C(=O)N[C@]5(C(=O)NS(=O)(=O)C6(C)CC6)C[C@H]5/C=C/CCCCC[C@H](NC(=O)O[C@@H](C)C(C)C)C(=O)N4C3)c(C(F)(F)F)nc2c1,3.1,1500,0.9,447,6.1,8.7,–,–,–,–,–,–,–,–
COc1ccc2nc(O[C@@H]3C[C@H]4C(=O)N[C@]5(C(=O)NS(=O)(=O)C6(C)CC6)C[C@H]5/C=C/CCCCC[C@H](NC(=O)OC(C)(C)C(F)(F)F)C(=O)N4C3)c(C(F)(F)F)nc2c1,4.3,330,1,390,3.6,10,–,–,–,–,–,–,–,–
COc1ccc2nc(O[C@@H]3C[C@H]4C(=O)N[C@]5(C(=O)NS(=O)(=O)C6(C)CC6)C[C@H]5/C=C/CCCCC[C@H](NC(=O)O[C@H](C)C(F)(F)F)C(=O)N4C3)c(C(F)(F)F)nc2c1,7.3,–,1.6,490,2.8,30,–,–,–,–,–,–,–,–
COc1ccc2nc(O[C@@H]3C[C@H]4C(=O)N[C@]5(C(=O)NS(=O)(=O)C6(C)CC6)C[C@H]5/C=C/CCCCC[C@H](NC(=O)OC5CCC5)C(=O)N4C3)c(C(F)(F)F)nc2c1,50,–,1.8,870,8.5,9.6,–,–,–,–,–,–,–,–
COc1ccc2nc(C)c(O[C@@H]3C[C@H]4C(=O)N[C@]5(C(=O)NS(=O)(=O)C6(C)CC6)C[C@H]5/C=C/CCCCC[C@H](NC(=O)OC5(C(F)(F)F)CCC5)C(=O)N4C3)nc2c1,25,310,0.3,96,1.5,5.9,–,–,–,–,–,–,–,–
COc1ccc2nc(O[C@@H]3C[C@H]4C(=O)N[C@]5(C(=O)NS(=O)(=O)C6(C)CC6)C[C@H]5/C=C/CCCCC[C@H](NC(=O)OC5(C)CCC5)C(=O)N4C3)c(C(F)(F)F)nc2c1,58,–,1.6,283,4.9,26,–,–,–,–,–,–,–,–
COc1ccc2nc(O[C@@H]3C[C@H]4C(=O)N[C@]5(C(=O)NS(=O)(=O)C6(C)CC6)C[C@H]5/C=C/CCCCC[C@H](NC(=O)OC5(C)CCCC5)C(=O)N4C3)c(C(F)(F)F)nc2c1,16,–,5.8,161,0.9,70,–,–,–,–,–,–,–,–
COc1ccc2nc(O[C@@H]3C[C@H]4C(=O)N[C@]5(C(=O)NS(=O)(=O)C6(C)CC6)C[C@H]5/C=C/CCCCC[C@H](NC(=O)O[C@@H](C)C(F)(F)F)C(=O)N4C3)c(C(F)(F)F)nc2c1,18,–,5.6,580,7.7,75,–,–,–,–,–,–,–,–
COc1ccc2nc(C)c(O[C@@H]3C[C@H]4C(=O)N[C@]5(C(=O)NS(=O)(=O)C6(C)CC6)C[C@H]5/C=C/CCCCC[C@H](NC(=O)OC(C)(C)C)C(=O)N4C3)nc2c1,2.2,300,0.6,119,3.6,2.1,180,1.4,2.2,51,3.5,3,10,5.2
COc1ccc2nc(O[C@@H]3C[C@H]4C(=O)N[C@]5(C(=O)NS(=O)(=O)C6(C)CC6)C[C@H]5/C=C/CCCCC[C@H](NC(=O)OC5(C(F)(F)F)CCC5)C(=O)N4C3)c(C(F)(F)F)nc2c1,7.8,900,1.4,133,2,5.1,–,–,–,–,–,–,–,–
COc1ccc2nc(O[C@@H]3C[C@H]4C(=O)N[C@]5(C(=O)NS(=O)(=O)C6(C)CC6)C[C@H]5/C=C/CCCCC[C@H](NC(=O)OC5CCCC5)C(=O)N4C3)c(C(F)(F)F)nc2c1,6.2,–,3.2,433,8.1,45,–,–,–,–,–,–,–,–
COc1ccc2nc(O[C@@H]3C[C@H]4C(=O)N[C@]5(C(=O)NS(=O)(=O)C6(C)CC6)C[C@H]5/C=C/CCCCC[C@H](NC(=O)OCC5(C)CC5(F)F)C(=O)N4C3)c(C(F)(F)F)nc2c1 (some centres undefined),8.5,–,2.7,336,2.1,130,–,–,–,–,–,–,–,–
COc1ccc2nc(C)c(O[C@@H]3C[C@H]4C(=O)N[C@]5(C(=O)NS(=O)(=O)C6(C)CC6)C[C@H]5/C=C/CCCCC[C@H](NC(=O)OC(C)(C)C(F)(F)F)C(=O)N4C3)nc2c1,–,160,0.8,66,2.6,3.3,–,–,–,–,–,–,–,–
COc1ccc2nc(O[C@@H]3C[C@H]4C(=O)N[C@]5(C(=O)NS(=O)(=O)C6(C)CC6)C[C@H]5/C=C/CCCCC[C@H](NC(=O)OC5CC5)C(=O)N4C3)c(C(F)(F)F)nc2c1,14,–,2,522,14,36,–,–,–,–,–,–,–,–
COc1ccc2nc(O[C@@H]3C[C@H]4C(=O)N[C@]5(C(=O)NS(=O)(=O)C6(C)CC6)C[C@H]5/C=C/CCCCC[C@H](NC(=O)OC5(C(F)(F)F)CCCC5)C(=O)N4C3)c(C(F)(F)F)nc2c1,5.2,290,0.7,414,5.7,19,–,–,–,–,–,–,–,–
